Data on 8 compounds can be found in ChEMBL document CHEMBL3044548, “Phytotoxic and antimicrobial activities of catechin derivatives” (2004).

Assay [1] relates to Penicillium sp. Briefly: Antifungal activity against Penicillium sp. at 12.5 to 25 ug/ml after 96 hr by spectrophotometry. The format is functional, organism-based. In a few lines: (§1)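 Spore germination assay. Spores taken from 4-week-old PDA cultures kept in the dark at 24 °C and adjusted to 1 × 10⁵ spores/mL. 100 µL of spores added to serial dilutions of derivatives in PDB, from 1 mg/mL DMSO stocks. Value is the minimum concentration inhibiting germination. DMSO-only controls.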

Assay [2] relates to Erwinia amylovora. The assay can be described thus: Antibacterial activity against Erwinia amylovora after 24 hr by spectrophotometry. In kind it is functional. The method, boiled down:
(§2)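 Bacterial isolates grown overnight at 37 °C to OD600 0.2. 5 µL of suspension incubated with serial dilutions of derivatives (100 to 0.05 µg) from 1 mg/mL DMSO stocks, 37 °C for 24 h. OD600 read; net growth is OD after 24 h minus OD at start. Percent inhibition is (untreated − treated)/untreated × 100. Two separate replicates. DMSO-only controls.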

The subject of assay [3] is Aspergillus niger. The assay can be described thus: Antifungal activity against Aspergillus niger at 12.5 to 25 ug/ml after 96 hr by spectrophotometry. The format is functional, organism-based. The method, boiled down: as §1
For assay [4], the system named is Xanthomonas campestris. The assay can be described thus: Bactericidal activity against Xanthomonas euvesicatoria at 6.3 ug/ml after 24 hr by BacLight bacterial viability fluorescence assay. The format is functional, organism-based.
Assay [5] deals with Pectobacterium carotovorum. The assay can be described thus: Antibacterial activity against Pectobacterium carotovorum after 24 hr by spectrophotometry. The format is functional. In a few lines: as §2
For assay [6], the system named is Erwinia amylovora. The assay can be described thus: Bactericidal activity against Erwinia amylovora at 1.6 ug/ml after 24 hr by BacLight bacterial viability fluorescence assay. In kind it is functional, organism-based.
The test system of assay [7] is Pectobacterium carotovorum. Briefly: Bactericidal activity against Pectobacterium carotovorum at 3.1 ug/ml after 24 hr by BacLight bacterial viability fluorescence assay. The format is functional, organism-based.
The subject of assay [8] is Pseudomonas fluorescens. Briefly: Antibacterial activity against Pseudomonas fluorescens after 24 hr by spectrophotometry. In kind it is functional. The method, boiled down: as §2
Assay [9] has as its system Xanthomonas campestris. Briefly: Antibacterial activity against Xanthomonas campestris pv. vesicatoria after 24 hr by spectrophotometry. In kind it is functional. In a few lines:
as §2

For assay [10], the system named is Pseudomonas fluorescens. Briefly: Bactericidal activity against Pseudomonas fluorescens at 3.1 ug/ml after 24 hr by BacLight bacterial viability fluorescence assay. The format is functional, organism-based.
In assay [11] the test system is Fusarium oxysporum. Briefly: Antifungal activity against Fusarium oxysporum at 12.5 to 25 ug/ml after 96 hr by spectrophotometry. The format is functional, organism-based. In a few lines: as §1
In the next assay the test system is Trichoderma reesei. The assay can be described thus: Antifungal activity against Trichoderma reesei at 12.5 to 25 ug/ml after 96 hr by spectrophotometry. In kind it is functional, organism-based. In a few lines: as §1
The next assay has as its system Trichoderma viride. The assay can be described thus: Antifungal activity against Hypocrea rufa at 12.5 to 25 ug/ml after 96 hr by spectrophotometry. The format is functional, organism-based. In a few lines:
as §1

In assay [12] the test system is Centaurea maculosa. The assay can be described thus: Herbicidal activity against Centaurea maculosa assessed as inhibition of root differentiation at 200 ug/ml after 7 days. The format is functional, organism-based. The method, boiled down:
(§3)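 Ten-day-old seedlings were placed in 5 mL liquid MS basal medium and given filter-sterilized compound at 10, 50, 100 or 200 µg mL^-1. Controls received a methanol vehicle. Cultures were kept at 27 ± 2 °C, shaken at 90 rpm, under 24 µmol m^-2 s^-1 light for 7 days. Shoot and root differentiation were given as percent inhibition versus untreated control, mean ± SD, n = 5.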

The next assay relates to Arabidopsis thaliana. The assay can be described thus: Herbicidal activity against Arabidopsis thaliana assessed as shoot growth inhibition at 200 ug/ml after 7 days. In kind it is functional, organism-based. The method, boiled down:
as §3

The subject of assay [13] is Centaurea maculosa. The assay can be described thus: Herbicidal activity against Centaurea maculosa assessed as shoot growth inhibition at 200 ug/ml after 7 days. The format is functional, organism-based. The method, boiled down: as §3
The next assay concerns Solanum lycopersicum. Briefly: Herbicidal activity against Solanum lycopersicum (tomato) assessed as shoot growth inhibition at 200 ug/ml after 7 days. The format is functional, organism-based. The method, boiled down: as §3
The next assay deals with Ocimum basilicum. Briefly: Herbicidal activity against Ocimum basilicum assessed as shoot growth inhibition at 200 ug/ml after 7 days. In kind it is functional, organism-based. In a few lines:
as §3

The next assay relates to Gaillardia aristata. Briefly: Herbicidal activity against Gaillardia aristata assessed as shoot growth inhibition at 200 ug/ml after 7 days. The format is functional, organism-based. In a few lines:
as §3

Assay [14] deals with Aspergillus niger. Briefly: Antifungal activity against Aspergillus niger at 25 ug/ml after 96 hr by spectrophotometry. The format is functional, organism-based. The method, boiled down: (§4)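 Spores from 4-week-old cultures grown on PDA at 24 °C in the dark were rinsed off in sterile water and adjusted to 1 × 10⁵ spores mL^-1. Spores were incubated with serial dilutions in PDB in 96-well plates at 37 °C under humidity. Controls were DMSO vehicle and (+)-catechin.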

The test system of assay [15] is Penicillium sp. The assay can be described thus: Antifungal activity against Penicillium sp. at 25 ug/ml after 96 hr by spectrophotometry. In kind it is functional, organism-based. In a few lines:
as §4

The subject of assay [16] is Fusarium oxysporum. Briefly: Antifungal activity against Fusarium oxysporum at 25 ug/ml after 96 hr by spectrophotometry. The format is functional, organism-based. In a few lines:
as §1

Molecules are shown by their SMILES. Values after ≈ are worked out from the molar mass of the structure shown. Active and inactive are the calls of the source. The calls are words filed in the database; no cut-off is given here.

Usually MIC stands for the least concentration at which growth counts as inhibited. The low end stands for a more susceptible organism, the high end for a less susceptible organism. On to `CC1(C)O[C@H]2Cc3c(O)cc(O)cc3O[C@@H]2c2cc(O)c(O)cc21`, for which the result with Penicillium sp. [1], in the assay on Aspergillus niger [3], with Fusarium oxysporum [11], in the assay with Trichoderma reesei and with Trichoderma viride was inactive. In addition, the MIC in the assay on Erwinia amylovora [2] stood at 3.1 µg/mL (≈ 9.38 µM); in assay [5], 1.6 µg/mL (≈ 4.84 µM); with Pseudomonas fluorescens [8], 3.1 µg/mL (≈ 9.38 µM); in the assay on Xanthomonas campestris [9], 6.3 µg/mL (≈ 19.1 µM). Further, the outcome (in the assay on Xanthomonas campestris [4]; in the assay with Erwinia amylovora [6]; in assay [7]; in the assay with Pseudomonas fluorescens [10]) was Active.
With `COc1cc(OC)c2c(c1)OC(c1ccc(OC)c(OC)c1)C(O)C2` (racemic), the outcome with Penicillium sp. [1], with Aspergillus niger [3], in the assay with Fusarium oxysporum [11], in the assay with Trichoderma reesei and in the assay with Trichoderma viride was inactive. The MIC against Erwinia amylovora [2] amounted to 12.5 µg/mL (≈ 36.1 µM); in assay [5] it was 6.3 µg/mL (≈ 18.2 µM); with Pseudomonas fluorescens [8], 12.5 µg/mL (≈ 36.1 µM); against Xanthomonas campestris [9] it was 12.5 µg/mL (≈ 36.1 µM). For the same compound, the inhibition result in the assay with Centaurea maculosa [12] was “Active”. The “growth inhibition (GI)” value in the assay on Arabidopsis thaliana, in the assay with Centaurea maculosa [13], with Solanum lycopersicum, with Ocimum basilicum and with Gaillardia aristata was “Active” each time. Also, the outcome (in the assay on Xanthomonas campestris [4]; in the assay with Erwinia amylovora [6]; in [7]; in the assay on Pseudomonas fluorescens [10]) was Active.
In the case of `CC(=O)Oc1cc(OC(C)=O)c2c(c1)OC(c1ccc(OC(C)=O)c(OC(C)=O)c1)C(OC(C)=O)C2` (racemic) [(+/-)-PENTAACETYLCATECHIN], the result with Penicillium sp. [1], in the assay on Aspergillus niger [3], in the assay on Fusarium oxysporum [11], in the assay on Trichoderma reesei and in the assay with Trichoderma viride was inactive. The MIC turned out to be 25 µg/mL (≈ 50 µM) in the assay on Erwinia amylovora [2], 25 µg/mL (≈ 50 µM) in assay [5], 12.5 µg/mL (≈ 25 µM) in the assay with Pseudomonas fluorescens [8] and 25 µg/mL (≈ 50 µM) in the assay with Xanthomonas campestris [9]. Further, the outcome (in the assay on Xanthomonas campestris [4]; in the assay with Erwinia amylovora [6]; in assay [7]; with Pseudomonas fluorescens [10]) was Active.
Take `Oc1cc(O)c2c(c1)OC(c1ccc(O)c(O)c1)C(O)C2` (racemic): the outcome in the assay on Penicillium sp. [1], in the assay on Aspergillus niger [3], in the assay on Fusarium oxysporum [11], in the assay with Trichoderma reesei and in the assay with Trichoderma viride was inactive. Moreover, the result (in the assay with Xanthomonas campestris [4]; with Erwinia amylovora [6]; in assay [7]; in the assay on Pseudomonas fluorescens [10]) was Active.
Consider `COc1cc(OC)c2c(c1)O[C@H](c1ccc(OC)c(OC)c1)[C@@H](O)C2` [CATECHIN TETRAMETHYLETHER], for which the MIC against Erwinia amylovora [2] was 25 µg/mL (≈ 72.2 µM); in assay [5], 6.3 µg/mL (≈ 18.2 µM); in the assay on Pseudomonas fluorescens [8], 6.3 µg/mL (≈ 18.2 µM); against Xanthomonas campestris [9], 25 µg/mL (≈ 72.2 µM). For the same compound, the result (with Xanthomonas campestris [4]; in the assay on Aspergillus niger [14]; in the assay on Erwinia amylovora [6]; in [7]; in the assay on Pseudomonas fluorescens [10]; in the assay with Penicillium sp. [15]) was Active. The outcome in the assay with Fusarium oxysporum [11], in the assay on Trichoderma reesei and in the assay with Trichoderma viride was inactive.
`Oc1cc(O)c2c(c1)O[C@H](c1ccc(O)c(O)c1)[C@@H](O)C2` [CIANIDANOL]: the result (in the assay on Penicillium sp. [1]; in the assay on Aspergillus niger [3]; with Xanthomonas campestris [4]; in the assay on Erwinia amylovora [6]; in assay [7]; in the assay with Pseudomonas fluorescens [10]) was Active. The outcome with Fusarium oxysporum [11], in the assay with Trichoderma reesei and with Trichoderma viride was Active. In addition, the MIC (in the assay on Erwinia amylovora [2]; in assay [5]; against Pseudomonas fluorescens [8]; in the assay with Xanthomonas campestris [9]) was 1.6 µg/mL (≈ 5.51 µM) throughout.
For `CC1(C)OC2Cc3c(O)cc(O)cc3OC2c2cc(O)c(O)cc21` (racemic), the outcome in the assay on Penicillium sp. [1], with Aspergillus niger [3], in the assay on Fusarium oxysporum [11], in the assay on Trichoderma reesei and in the assay with Trichoderma viride was inactive. Also, the MIC (with Erwinia amylovora [2]; in assay [5]; in the assay with Pseudomonas fluorescens [8]; with Xanthomonas campestris [9]) was 12.5 µg/mL (≈ 37.8 µM) each time. Further, in the assay with Centaurea maculosa [12], the inhibition result was “Active”. Moreover, the “growth inhibition (GI)” value in the assay on Arabidopsis thaliana, in the assay with Centaurea maculosa [13], in the assay with Solanum lycopersicum, in the assay with Ocimum basilicum and with Gaillardia aristata was “Active” each time. Further, the outcome (with Xanthomonas campestris [4]; in the assay on Erwinia amylovora [6]; in assay [7]; in the assay with Pseudomonas fluorescens [10]) was Active.
As to `CC(=O)Oc1cc(OC(C)=O)c2c(c1)O[C@H](c1ccc(OC(C)=O)c(OC(C)=O)c1)[C@@H](OC(C)=O)C2` [CATECHIN PENTAACETATE], the outcome (in the assay with Fusarium oxysporum [16]; in the assay with Xanthomonas campestris [4]; with Erwinia amylovora [6]; in assay [7]; in the assay with Pseudomonas fluorescens [10]) was Active. Also, the result with Penicillium sp. [1], in the assay with Aspergillus niger [3], in the assay on Trichoderma reesei and in the assay on Trichoderma viride was inactive. Further, the MIC (against Erwinia amylovora [2]; in [5]; against Pseudomonas fluorescens [8]; against Xanthomonas campestris [9]) was 6.3 µg/mL (≈ 12.6 µM) in each case.
